Test results as given in article PMC3172994 (Biochemistry, 2011).
Several values for one entry are separate records, joined by “and”; a condition that tells them apart may be missing. Identical values can stand only once. Like-named read-outs stand apart in the source and are kept apart here.

What was measured:
[1] = biological target: HT cleavage of human fibrinogen (Homo sapiens, UniProt P00734); assay: Turbidimetric assay of thrombin cleavage of fibrinogen; format: biochemical; conditions: 0.7 - 1.8 mM SOS, turbidity at 600 nm
BT (bovine thrombin) = BT (bovine thrombin) (Bos taurus, UniProt P00735); format: biochemical; conditions: not shown
In short: (§1)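 Purified α-thrombin with the test compound in 20 mM phosphate or Tris, pH 7.4, 150 mM NaCl, 0.1 mM EDTA or CaCl₂, 0.1% PEG 8000. Cuvette format: 5 nM enzyme, 50 μM Spectrozyme TH, room temperature. Plate format: 12.5 nM enzyme, 10 min preincubation at 25 °C. Initial A405 rate taken as activity relative to a no-compound control. A logistic fit gave IC50, Hill slope and maximal inhibition (from Y0, YM).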

thrombin [2] = conditions: cited from earlier work
human α-thrombin [3] = biological target: T1, human α-thrombin (Homo sapiens, UniProt P00734); format: biochemical
In short: as §1

human α-thrombin [4] = biological target: T1, human α-thrombin; assay: PABA fluorescence titration of SOS binding to human thrombin; conditions: for ΔG° / ΔFMAX / Kd: pH 7.4, 25 °C; for ΔFMAX: PABA fluorescence λEM 370 nm; for Kd: read-out: KD,OBS
thrombin [5] = conditions: cited from earlier work; remark: listed apart in the source
[6] = pH 7.4, I = 0.15, 25 °C, Spectrozyme TH

SMILES: O=S(=O)(O)OC[C@H]1O[C@@](COS(=O)(=O)O)(O[C@H]2O[C@H](COS(=O)(=O)O)[C@@H](OS(=O)(=O)O)[C@H](OS(=O)(=O)O)[C@H]2OS(=O)(=O)O)[C@@H](OS(=O)(=O)O)[C@@H]1OS(=O)(=O)O [SOS, Sucrose octasulfate]
- effect on fibrinogen cleavage profile [1]: gradual increase in the lag time of cleavage
- maximal inhibition of Spectrozyme TH hydrolysis (BT (bovine thrombin)): 20 ± 2.0%
- inhibition of thrombin hydrolysis of CBS31.39 (thrombin [2]): ≤ 10%
- maximal inhibition of Spectrozyme TH hydrolysis (human α-thrombin [3]; HT, from Y0 and YM of equation 3): 13.5 ± 0.2%
- Hill slope (human α-thrombin [3]; [6]): 1.5 ± 0.5
- IC50 (human α-thrombin [3]; [6]): 4.5 ± 1.1 µM
- contribution due to non-ionic forces (human α-thrombin [4]): 2.4 kcal/mol
- maximal decrease in fluorescence at 370 nm (human α-thrombin [4]; 20 mM sodium phosphate, pH 7.4, 50 mM NaCl): approximately 5%
- ΔG° (human α-thrombin [4]; 50 mM NaCl): 7.9 ± 0.1 kcal/mol
- ΔFMAX (human α-thrombin [4]; 50 mM NaCl): −4.8±0.1%
- ΔG° (human α-thrombin [4]; 150 mM NaCl): 6.4 ± 0.2 kcal/mol
- ΔFMAX (human α-thrombin [4]; 150 mM NaCl): −6.4±0.3%
- ΔG° (human α-thrombin [4]; 250 mM NaCl): 5.2 ± 0.2 kcal/mol
- ΔFMAX (human α-thrombin [4]; 250 mM NaCl): −9.2±0.6%
- non-ionic contribution relative to heparin - HT complex (human α-thrombin [4]; SOS - HT vs heparin - HT): approximately 12.5 fold
- slope of logKD,OBS vs log[Na+] (human α-thrombin [4]; pH 7.4): 3.8 ± 0.5
- contribution of non-ionic forces, share of total binding energy (human α-thrombin [4]; pH 7.4, I 0.15): approximately 35%
- ionic binding energy (human α-thrombin [4]; pH 7.4, I = 0.15, 25 °C): 4.5 kcal/mol
- Kd (human α-thrombin [4]; 50 mM NaCl, I = 0.085): ~1.4 µM and 1.4 µM
- Kd (human α-thrombin [4]; 150 mM NaCl): 22 ± 4 µM
- Kd (human α-thrombin [4]; 250 mM NaCl): 149 ± 25 µM

SMILES: N=C(N)c1ccc(N)cc1 [PABA, p-aminobenzamidine]
- Kd (thrombin [5]): 60 to 80 µM
